The subject of series [1] is HeLa. As to the kind of experiment: Tumor promoter activity in human HeLa cells assessed as enhancement of incorporation of 32Pi into phospholipid per mg of protein at 10 nM. The series is classed as ADME, cell-based. The following applies: 0.01 µM. In short, it runs like this: (§1)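 HeLa cells treated with compound in 0.2% DMSO (vehicle control). Radioactive inorganic phosphate (32Pi) uptake into phospholipids measured by a previously reported method with slight modifications. Results given as cpm per mg protein relative to the DMSO control, with standard deviation. Compound tested at 10^-10 to 10^-7 M.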

Series [2] concerns HeLa. As to the kind of experiment: Tumor promoter activity in human HeLa cells assessed as enhancement of incorporation of 32Pi into phospholipid per mg of protein at 1 nM. The conditions noted are these: 0.001 µM. The series is classed as ADME, cell-based. In short, it runs like this:
as §1

Series [3] relates to HeLa. The series is described as follows: Tumor promoter activity in human HeLa cells assessed as enhancement of incorporation of 32Pi into phospholipid per mg of protein at 0.1 nM. The series is classed as ADME, cell-based. The following applies: 0.0001 µM. In short, it runs like this: as §1
Series [4] has as its system HeLa. As to the kind of experiment: Tumor promoter activity in human HeLa cells assessed as enhancement of incorporation of 32Pi into phospholipid per mg of protein at 0.1 uM. Format: ADME, cell-based. In short, it runs like this:
as §1

Series [5] is described as follows: Displacement of [3H]TPA from phorbol ester receptor in ICR mouse epidermal particulate. In short, it runs like this: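 Competition for specific [3H]-TPA binding to a particulate fraction from dorsal epidermis of female ICR mice, by the cold Me2CO filter method with slight modifications. IC50 (concentration giving 50% inhibition) found by probit analysis. Because IC50 drifts between particulate preparations, all compounds were run together on one fraction. Value reported as log 1/M.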
(In general: Displacement assays read how much labelled ligand stays bound in the presence of the test substance.)

Three compounds from ChEMBL document CHEMBL1149047, “New teleocidin-related metabolites, (-)-7-geranylindolactam V and blastmycetin F, from Streptoverticillium blastmyceticum” (J Nat Prod, 1994) can be followed below.

In the case of `C=C[C@@]1(C)CC[C@](C)(C(C)C)c2cc3c4c(c[nH]c4c21)C[C@@H](CO)NC(=O)[C@H](C(C)C)N3C`, the relative 32Pi incorporation turned out to be 6.72 in the series with HeLa [1], 1.82 in the series with HeLa [2], 1.19 in the series with HeLa [3] and 7.46 with HeLa [4].
In the case of `C=C[C@](C)(CCC=C(C)C)c1ccc2c3c(c[nH]c13)C[C@@H](CO)NC(=O)[C@H](C(C)C)N2C`, the relative 32Pi incorporation was 4.59 in the series with HeLa [1], 1.57 in the series with HeLa [2], 1.05 in the series with HeLa [3] and 8.36 in the series on HeLa [4].
What is called pIC50 is −log10 of the IC50, conventionally taken in molar units. Read a high pIC50 as a small IC50. For the compound `CC(C)=CCC/C(C)=C/Cc1ccc2c3c(c[nH]c13)C[C@@H](CO)NC(=O)[C@H](C(C)C)N2C`, the relative 32Pi incorporation with HeLa [1] came to 2.61; in the series with HeLa [2], 1.41; in the series with HeLa [3], 0.97; in the series on HeLa [4], 6.64. The compound further returned a pIC50 in series [5] of 8.05.
